Assays:
Influenza B virus = assay: Antiviral activity against Influenza B virus infected in MDCK cells assessed as reduction in virus-induced cytopathogenicity; assay type: functional, organism-based
Method in brief: (§1)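 Confluent cell monolayers (Vero, HeLa, HEL or MDCK, as named in each line) were infected with 100 CCID50 of virus while exposed to a range of compound concentrations. Cytopathicity was scored once it was complete in untreated infected controls.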

Influenza A virus [1] = assay: Antiviral activity against Influenza A virus […] infected in MDCK cells assessed as reduction in virus-induced cytopathogenicity; assay type: functional, organism-based; method in brief: as §1
Punta Toro virus = assay: Antiviral activity against Punta Toro virus infected in african green monkey Vero cells assessed as reduction in virus-induced cytopathogenicity; assay type: functional, organism-based; method in brief: as §1
Coxsackievirus B4 [2] = assay: Antiviral activity against Coxsackievirus B4 infected in african green monkey Vero cells assessed as reduction in virus-induced cytopathogenicity; assay type: functional, organism-based; conditions: Enterovirus B; method in brief: as §1
Sindbis virus = assay: Antiviral activity against Sindbis virus infected in african green monkey Vero cells assessed as reduction in virus-induced cytopathogenicity; assay type: functional, organism-based; method in brief: as §1
[3] = system: Mammalian orthoreovirus 1; assay: Antiviral activity against Reovirus-1 infected in african green monkey Vero cells assessed as reduction in virus-induced cytopathogenicity; assay type: functional, organism-based; conditions: Mammalian orthoreovirus 1, Vero
Method in brief: (§2)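 Confluent Vero monolayers in 96-well plates were inoculated with 100 CCID50 of virus together with varying compound concentrations. Cytopathicity was scored once it was complete in untreated virus-infected control cultures.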

Human respirovirus 3 = assay: Antiviral activity against Parainfluenza virus 3 infected in african green monkey Vero cells assessed as reduction in virus-induced cytopathogenicity; assay type: functional, organism-based; conditions: Human respirovirus 3, Vero; method in brief: as §2
[4] = system: Respiratory syncytial virus; assay: Antiviral activity against Respiratory syncytial virus Long infected in human HeLa cells assessed as reduction in virus-induced cytopathogenicity; assay type: functional, organism-based; method in brief: as §1
Coxsackievirus B4 [5] = assay: Antiviral activity against Coxsackievirus B4 infected in human HeLa cells assessed as reduction in virus-induced cytopathogenicity; assay type: functional, organism-based; conditions: Enterovirus B; method in brief: as §1
Influenza A virus [6] = assay: Antiviral activity against Influenza A virus H1N1 infected in MDCK cells assessed as reduction in virus-induced cytopathogenicity; assay type: functional, organism-based; method in brief: as §1
[7] = system: Vesicular stomatitis virus; assay: Antiviral activity against Vesicular stomatitis virus infected in human HeLa cells assessed as reduction in virus-induced cytopathogenicity; assay type: functional, organism-based; method in brief: as §1
Human alphaherpesvirus 1 [8] = assay: Antiviral activity against thymidine kinase negative […] Herpes simplex virus-1 KOS infected in human HEL cells assessed as reduction in virus-induced cytopathogenicity; assay type: functional, organism-based; conditions: Human alphaherpesvirus 1, KOS; method in brief: as §1
[9] = system: Vesicular stomatitis virus; assay: Antiviral activity against Vesicular stomatitis virus infected in human HEL cells assessed as reduction in virus-induced cytopathogenicity; assay type: functional, organism-based; method in brief: as §1
Human alphaherpesvirus 2 = assay: Antiviral activity against Herpes simplex virus-2 G infected in human HEL cells assessed as reduction in virus-induced cytopathogenicity; assay type: functional, organism-based; conditions: Human alphaherpesvirus 2, strain G; method in brief: as §1
Human alphaherpesvirus 1 [10] = assay: Antiviral activity against Herpes simplex virus-1 KOS infected in human HEL cells assessed as reduction in virus-induced cytopathogenicity; assay type: functional, organism-based; conditions: Human alphaherpesvirus 1, KOS; method in brief: as §1
Felid alphaherpesvirus 1 = assay: Antiviral activity against Feline Herpes virus infected in cat CRFK cells assessed as inhibition of virus-induced cytopathic effect by MTS assay; assay type: functional, organism-based; conditions: Felid alphaherpesvirus 1, CRFK
Feline coronavirus = assay: Antiviral activity against Feline coronavirus infected in cat CRFK cells assessed as inhibition of virus-induced cytopathic effect by MTS assay; assay type: functional, organism-based; conditions: Alphacoronavirus 1, CRFK
Human alphaherpesvirus 3 [11] = assay: Antiviral activity against thymidine kinase negative Varicella-zoster virus 07-1 infected in human HEL cells assessed as reduction in the virus plaque formation; assay type: functional, organism-based; conditions: Human alphaherpesvirus 3, 07-1, HEL
Method in brief: (§3)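 Confluent HEL fibroblast cultures received 20 PFU of VZV together with varying compound concentrations. Plaque formation was read when it reached completion in untreated virus controls.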

Human alphaherpesvirus 3 [12] = assay: Antiviral activity against thymidine kinase positive Varicella-zoster virus OKA infected in human HEL cells assessed as reduction in virus plaque formation; assay type: functional, cell-based, Human herpesvirus 3 strain Oka vaccine; conditions: Human alphaherpesvirus 3, OKA; method in brief: as §3
Cytomegalovirus [13] = assay: Antiviral activity against Cytomegalovirus Davis infected in human HEL cells assessed as reduction in virus plaque formation; assay type: functional, organism-based; conditions: Human betaherpesvirus 5, Davis
Method in brief: (§4)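 Confluent HEL fibroblasts were inoculated with 100 PFU of CMV at graded compound concentrations. Plaques were counted once formation was complete in untreated infected controls.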

[14] = Cytotoxicity against MDCK cells assessed as morphological changes; assay type: cell-based, Canis lupus familiaris; conditions: dog
[15] = Cytotoxicity against african green monkey Vero cells assessed as morphological changes; assay type: cell-based; conditions: chlorocebus sabaeus
[16] = Cytotoxicity against human HeLa cells assessed as morphological changes; assay type: cell-based
[17] = Cytotoxicity against cat CRFK cells assessed as cell viability by MTS assay; assay type: cell-based, Felis catus
Cytomegalovirus [18] = assay: Antiviral activity against Cytomegalovirus AD-169 infected in human HEL cells assessed as reduction in virus plaque formation; assay type: functional, organism-based; conditions: Human betaherpesvirus 5, AD-169, HEL; method in brief: as §4
[19] = Cytotoxicity against human HEL cells assessed as morphological changes; assay type: cell-based

## Cc1cc(C)c(/C=C/c2nc(N)[nH]c(=O)c2Br)c(C)c1
Influenza B virus
  EC50: > 20 µM
Influenza A virus [1]
  EC50: > 20 µM
Punta Toro virus
  EC50: > 20 µM
Coxsackievirus B4 [2]
  EC50: > 20 µM
Sindbis virus
  EC50: > 20 µM
[3]
  EC50: > 20 µM
Human respirovirus 3
  EC50: > 20 µM
[4]
  EC50: > 20 µM
Coxsackievirus B4 [5]
  EC50: > 20 µM
Influenza A virus [6]
  EC50: > 20 µM
[7]
  EC50: > 20 µM
Human alphaherpesvirus 1 [8]
  EC50: > 20 µM
[9]
  EC50: > 20 µM
Human alphaherpesvirus 2
  EC50: > 20 µM
Human alphaherpesvirus 1 [10]
  EC50: > 20 µM
Felid alphaherpesvirus 1
  EC50: 1500 nM
Feline coronavirus
  EC50: > 20 µM
Human alphaherpesvirus 3 [11]
  EC50: 5.3 µM
Human alphaherpesvirus 3 [12]
  EC50: 2500 nM
Cytomegalovirus [13]
  EC50: 8.9 µM
[14]
  MCC: > 20 µM
[15]
  MCC: 100 µM
[16]
  MCC: 100 µM
[17]
  MCC: 58 µM
Cytomegalovirus [18]
  EC50: 11 µM
[19]
  MCC: > 20 µM

— ChEMBL document CHEMBL2417481, “Regioselective synthesis of 6-substituted-2-amino-5-bromo-4(3H)-pyrimidinones and evaluation of their antiviral activity” (Eur J Med Chem, 2013)
